Scp-1 inhibitor – blocks human Scp-1 phosphatase activity. 340,000 tested, 0.88% active. inhibition, % at 20 µM. Recombinant Scp1, phosphopeptide, malachite green phosphate absorbance. AID 493091;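 active means inhibition above about 50% at 20 µM, limit read from the data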;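 further: plate controls were DMSO wells with enzyme for no effect and wells lacking enzyme for full effect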
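Test system: SCP-1 catalytic domain; Buffer or medium: Acidic Tris acetate buffer with magnesium and detergent; Also added: Phosphorylated 17-residue peptide substrate; Compound: single 20 µM dose, 1% DMSO; Schedule: enzyme reaction 45 min at room temperature, colour 5 min, stabilisation 30 min; Signal: Phosphate-binding colour reagent, absorbance read at 630 nm.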
STEP block – blocks human striatal-enriched tyrosine phosphatase; P54829; recombinant STEP, OMFP fluorogenic substrate, fluorescence; inhibition, % at 20 µM; 360,000 tested, 0.25% active; AID 588621;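 active means inhibition at 20 µM, scaled per plate between control wells, above about 37%, limit read from the data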;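 further: 0% = DMSO with enzyme and substrate and 100% = substrate only without enzyme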
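System: isolated STEP enzyme; schedule: 20 min enzyme reaction at room temperature, protected from light; medium: Bis-Tris buffer pH 6.0, 2.5 mM DTT, 0.005% Tween 20; signal: fluorescence, 480/540 nm; dosing: single compound dose of 20 µM, 1% DMSO final; also added: OMFP substrate, 25 µM final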
CSN inh – blocks human CSN-mediated cullin deneddylation | Q92905 | Purified CSN, SCF-Nedd8-OG deneddylation, fluorescence polarization | 360,000 tested, 0.38% active | inhibition, % at 12.5 µM | AID 651999;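 active means pattern-corrected inhibition above about 35%, with an unprinted fluorescence ratio check between 0.5 and 1.5, limit read from the data, passing the limit was not always enough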;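 further: 0% = enzyme with substrate and 100% = substrate without enzyme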
Target sequence (Q92905 whole entry, looked up, one chain of several): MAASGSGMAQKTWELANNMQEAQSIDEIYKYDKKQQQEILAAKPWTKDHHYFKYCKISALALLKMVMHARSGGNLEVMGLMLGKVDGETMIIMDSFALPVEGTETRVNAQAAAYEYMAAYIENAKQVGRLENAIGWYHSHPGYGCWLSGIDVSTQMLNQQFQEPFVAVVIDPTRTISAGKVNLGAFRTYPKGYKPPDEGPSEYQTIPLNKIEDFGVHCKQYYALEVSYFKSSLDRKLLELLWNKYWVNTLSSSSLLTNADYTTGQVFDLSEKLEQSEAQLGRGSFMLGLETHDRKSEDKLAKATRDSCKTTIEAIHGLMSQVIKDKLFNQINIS
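Material: purified human Csn5 enzyme expressed in HEK293T cells / Medium: Tris buffer pH 7.5, NaCl, DTT, Tween-20, trehalose, ovalbumin / Compound dosing: 12.5 µM single point / Schedule: 90 min incubation of compound, enzyme and substrate at room temperature / Signal: fluorescence polarization of the substrate / Control set: no-enzyme wells high, enzyme-with-substrate wells low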
LMPTP block – LMPTP (human) inhibition; P24666; recombinant LMPTP-A, OMFP fluorogenic substrate, fluorescence intensity; inhibition, % at 20 µM; 360,000 tested, 0.22% active;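 active means compounds that cut the enzyme signal by at least half of the control window in the single-dose screen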;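 further: plate controls were DMSO wells with enzyme plus substrate for no effect and substrate without enzyme for full effect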
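Assay system: LMPTP-A enzyme. Input: 0.625 nM LMPTP-A final. Probe or stimulus: 400 µM OMFP. Compound dosing: single 20 µM dose. Schedule: 50 min dark incubation at room temperature. Detection: fluorescence intensity of OMFP turnover product. Read-out: percent inhibition versus substrate-only and uninhibited controls. Benchmarks: no-enzyme low control, uninhibited high control.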
DNMT1 inh – blocks human DNA methyltransferase DNMT1. 360,000 tested, 0.83% active. inhibition (reported as % activation of signal), % at 10 µM. AID 588458. DNMT1 molecular beacon, Hinp1I cleavage, fluorescence; in the data active means inhibition above about 50%
SUMO1 PPI mod – SUMO1-SIM interaction modulation | P63165 | SUMO1 binding to a labelled peptide, TR-FRET, 1 h | inhibition, % at 20 µM | 360,000 tested, 0.33% active | AID 602429; in the data active means inhibition above about 37%
Target sequence (P63165 whole entry, looked up): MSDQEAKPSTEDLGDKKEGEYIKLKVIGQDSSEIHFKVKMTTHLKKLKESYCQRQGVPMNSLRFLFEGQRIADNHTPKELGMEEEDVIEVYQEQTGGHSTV
Scp-1 conf – confirmation of human Scp-1 phosphatase inhibitors; inhibition, % at 20 µM; 2,500 tested, 61% active; shares compounds with Scp-1 inhibitor; recombinant SCP-1 catalytic domain, phosphate release, malachite green absorbance;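 further: plate controls were DMSO with enzyme for no effect and buffer wells lacking enzyme for full effect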
MG interference – counter-screen for Scp-1 inhibitors: colorimetric interference. Colorimetric interference counterscreen, malachite green absorbance 630 nm. apparent inhibition (interference), % at 20 µM. 2,500 tested, under 10 active. shares compounds with Scp-1 inhibitor;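 further: compounds added after enzyme reaction finished so only phosphate colour detection is probed; plate controls were DMSO wells with completed Scp-1 reaction for no effect and substrate wells lacking enzyme for full effect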
Scp1 DSF – binds human Scp-1, shifting its melting temperature; thermal shift relative to vanadate control, % at 40 µM; Recombinant SCP1, Sypro Orange thermal shift Tm; AID 540329; shares compounds with Scp-1 inhibitor; 1,500 tested, 25% active;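 active means substances whose mean melting-temperature shift, as a percentage of the reference inhibitor's shift, reaches about 5.3%, limit read from the data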;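 further: 0% = Tm of DMSO wells and 100% = Tm with sodium orthovanadate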
* marks the source's active call; other numbers are inactive results; x = no result given. Sampled rows, rich in hits. Any-hit rate of the full collection: about 1.9%.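 How the source made its calls, unless noted: active means inhibition of at least 30% at 20 µM; inactive means the rest.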

SMILES	Scp-1 inhibitor	STEP block	CSN inh	LMPTP block	DNMT1 inh	SUMO1 PPI mod	Scp-1 conf	MG interference	Scp1 DSF
C=CCNc1nc(C(=O)OCC(=O)Nc2ccc(S(N)(=O)=O)cc2)cs1	58*	3	8	13	-4	-1	65*	-10	-2
COc1ccccc1C(=O)NNC(=O)C1CC=CCC1 (stereo not drawn)	6	0	-1	-1	1	1	x	x	x
C[N+]1(C)CC2([N+](=O)[O-])CC=C(Oc3ccccc3)C([N+](=O)[O-])(C2)C1 (stereo not drawn)	97*	2	-3	0	3	-5	87*	-15	-28
COc1ccc(C=C2C(=O)OC(C)(C)OC2=O)cc1OC	-4	0	-1	-2	0	-2	x	x	x
O=C(Cc1ccc(S(=O)(=O)N2CCCC2)s1)N1CCN(c2ccccc2)CC1	0	0	-1	-1	4	3	x	x	x
CC1(C)CC(NC(=O)c2ccc(F)cc2)CC(C)(C)N1	x	-2	0	-3	-1	-7	x	x	x
COc1ccc(CCCc2nnc(SCC(=O)Nc3ccc(C)c(C)c3)o2)cc1	90*	-3	6	0	-1	0	-3	-15	x
CN(C)S(=O)(=O)c1cccc(C(=O)OCC(=O)Nc2sccc2C(N)=O)c1	57*	9	8	17	9	20	4	0	x
COc1ccc(NC(=S)NC(=O)c2cncc(Br)c2)cc1	4	0	2	0	-1	2	x	x	x
Cc1ccsc1CNCc1cc(Cl)ccc1O	-3	-1	-5	-2	6	-1	x	x	x
COCCN1C(=O)c2ccccc2C(C(=O)NCCN(C)C)C1c1ccc(F)cc1 (stereo not drawn)	5	-2	2	-1	4	-4	x	x	x
CC(C)(C)C(=O)O/N=C1/C(=O)N(c2ccccc2)c2ccccc21	89*	13	7	4	22	-17	74*	-15	-16
CCN(CC(=O)Nc1c(C(=O)OC)[nH]c2ccc(C)cc12)c1ccc2c(c1)OCO2	-10	0	-5	2	-10	-7	x	x	x
O=C(CCNS(=O)(=O)c1ccc(Cl)cc1)N1CCN(c2ccccn2)CC1	-1	1	-3	0	0	5	x	x	x
CC1CN(C2CCCCC2)C(=S)NC1=O (stereo not drawn)	-12	-3	2	-1	-1	1	x	x	x
N/C(=N\OC(=O)c1ccc(Br)cc1)c1cccc([N+](=O)[O-])c1	65*	2	7	0	10	-21	62*	-19	1
CC(C)CCC(C(=O)NC(C)c1ccccc1)C(=O)NC(C)c1ccccc1 (stereo not drawn)	92*	10	-1	52*	22	9	57*	-21	-29
COc1ccccc1NS(=O)(=O)c1ccc2[nH]c(=S)oc2c1	59*	-5	-1	1	7	12	-7	-12	x
CCCN1CCC(C)(C(=O)Nc2cccc(OC(C)C)c2)C1 (stereo not drawn)	x	0	0	-2	1	2	x	x	x
NS(=O)(=O)c1ccc(NC(=O)CSc2nnc(NC3CC3)s2)cc1	87*	12	12	0	34	12	47*	-24	2

Assay outcomes: PubChem BioAssay, Sanford-Burnham Center for Chemical Genomics
